Variants at the floor of the assay were thinned out.
B1: tRNA (parent)
chain: GUUCCGUUGGCGUAAUGGUAACGCGUCUCCCUCCUAAGGAGAAGACUGCGGGUUCGAGUCCCGUACGGAACG

Variants of: B1
Assay: yeast fitness relative to wild type (ratio to wild type); higher = fitter; tRNA-Arg(CCU), competitive growth, 37 C, YPD
Outline: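 Amplicons of the tRNA-Arg(CCU) gene were sequenced, 100-nucleotide paired-end, from the start population and from each end population of a pooled yeast competition. The competition, in six parallel replicates, lasted 24 hours in YPD at 37°C. Fitness relative to wild type was calculated from changes in genotype frequencies. Genotypes had to have ≥ 100 starting reads, and estimates < 0.5 were set to 0.5.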

Variant | yeast fitness
C11U C30G A40U U54A | ≤ 0.5
C11U G38C C62G | 0.542
C11U C46U C49U G67C | ≤ 0.5
C11U U13C C30A G52A A69U | ≤ 0.5
C11U U19A C60G G68A | ≤ 0.5
C11U C30A A65C | 0.685
C11U C62U A69C | 0.842
C11U G18C G39C | ≤ 0.5
C11U C33G C60A | ≤ 0.5
C11U U28C C29G | 0.541
C11U U13C A42U C55A G56A | 0.762
C11U U54A C62U | ≤ 0.5
C11U C46U G56C A69U | ≤ 0.5
C11U C30A U47A | 0.57
C11U U16C C33A U53C | ≤ 0.5
C11U U13A C27G C46A C49G | ≤ 0.5
C11U G58A G63A | 0.74
C11U G56C C62U | 0.575
C11U C30U G41C | ≤ 0.5
C11U G44A G63A | 0.74
C11U U19A A21C A42G | 0.568
C11U G25A A57C C60U G67C | ≤ 0.5
C11U G38C C55G G67A | ≤ 0.5
C11U G18C G23C A57C | ≤ 0.5

Variant | yeast fitness
C11U C31G A45C | ≤ 0.5
C11U U53G | 0.608
C11U U53A | 0.751
C11U G44A C60G U64C | ≤ 0.5
C11U C61G A65C | 0.609
C11U G38A A40U G52C G68C A69G | ≤ 0.5
C11U C33A C34G | 0.526
C11U U19A C30G G68A | ≤ 0.5
C11U C46U G52C U59C C66U | ≤ 0.5
C11U U16C C24U A42C G56C A65C | ≤ 0.5
C11U U16A A36G A43G C62A | ≤ 0.5
C11U C30U A65U C66G | 0.585
C11U C31U A42C G44A A45U | ≤ 0.5
C11U U28C | 0.918
C11U G25A A43G | 0.592
C11U G58A A65G | 0.777
C11U C30U C55G | 0.541
C11U G58A | 1.01
C11U C61U A70G | 0.77
C11U U19A A37C A40C | 0.501
C11U C61U | 0.827
C11U U13C C27G A69C | ≤ 0.5
C11U G23C G58A | 0.669
C11U U19G C27U G48A C61G | ≤ 0.5

Variant | yeast fitness
C11U U19A C29U C30G | ≤ 0.5
C11U C31G C34G A43U A69C | ≤ 0.5
C11U C30G G56C | ≤ 0.5
C11U G39C G41A | ≤ 0.5
C11U U13G A20U U53G | ≤ 0.5
C11U G56C | 0.709
C11U C61U G68A | 0.615
C11U G52A A69C | 0.865
C11U U13A G25A | 0.716
C11U G44C G58A | 0.712
C11U U28C C30G C49G | ≤ 0.5
C11U C33G U54A U64A | ≤ 0.5
C11U G51A G56A U59C | ≤ 0.5
C11U G48A G51C | 0.832
C11U G48A G51A | 0.724
C11U U26A C34G | 0.607
C11U C29U A45C C60G A65C | ≤ 0.5
C11U U35C G41A G58A | ≤ 0.5
C11U U26A C33U U53C | ≤ 0.5
C11U G41C C60G | 0.647
C11U G48A C49A U54A | ≤ 0.5
C11U C30U C34G | 0.576
C11U C49G C55G C61G | ≤ 0.5
C11U C31U G41A | 0.714

Variant | yeast fitness
C11U G25A A57U | ≤ 0.5
C11U G18A G23A A36U G48C | ≤ 0.5
C11U C31A A42G | 0.525
C11U C55U G68C | 0.537
C11U G41C | 0.852
C11U C29G A37C A42U A57G | ≤ 0.5
C11U G38A A43C A65C | ≤ 0.5
C11U C29U G48A | 0.621
C11U G51A | 0.727
C11U U32C A40U | 0.785
C11U U35A G38A C55A C61G | ≤ 0.5
C11U U28A C29U | 0.93
C11U G18A G23C C34U | ≤ 0.5
C11U G48A G67C | 0.731
C11U G17C A21C C24A G41A C46G C61A | ≤ 0.5
C11U U47C G51C A70G | 0.669
C11U G63C C66U | ≤ 0.5
C11U G63C | 0.725
C11U C61A C62U G63C A70U | ≤ 0.5
C11U C34A G41C A42G | ≤ 0.5
C11U G17A C34U C55G | ≤ 0.5
C11U U26A C31G A37U | ≤ 0.5
C11U U13A U32C C49U | ≤ 0.5
C11U U16C C31U U54C | ≤ 0.5

Variant | yeast fitness
C11U G18A A40U | ≤ 0.5
C11U U19G C27U U47C A70U | ≤ 0.5
C11U G48A C62A | 0.762
C11U U32C | 0.933
C11U U32A | 0.772
C11U C31G C49G | 0.696
C11U C29U C66U | 0.603
C11U G67C | 0.792
C11U G17U A40U A42U C49G G51A C66A G68C | ≤ 0.5
C11U C34U A43G | ≤ 0.5
C11U U19G C33U A40G G67A | ≤ 0.5
C11U C34A A36C | ≤ 0.5
C11U U19A A43U C49U U59A G63A | ≤ 0.5
C11U C55G G67A | ≤ 0.5
C11U G23C | 0.757
C11U G39C C55G | ≤ 0.5
C11U G39C C55A | ≤ 0.5
C11U G25C | 0.982
C11U C31U G58C | 0.643
C11U G25A C66U A70C | 0.688
C11U G52C A69G | ≤ 0.5
C11U C31G C55U C61U A65G | ≤ 0.5
C11U U26G U28C C49A G58C C62U | 0.527
C11U G51A U59A | ≤ 0.5

Variant | yeast fitness
C11U G12A A15C C31A G51A C66U | 0.594
C11U G38A C60G | ≤ 0.5
C11U U35C | 0.7
C11U C29U U47C G67A A70U | ≤ 0.5
C11U U26G U28C G56A | ≤ 0.5
C11U C34G A45C G51A A65U | ≤ 0.5
C11U C34U G38A G44C C66U | ≤ 0.5
C11U C29U G38A G48C C62G | ≤ 0.5
C11U G51A A65U | ≤ 0.5
C11U C31U A42G C62U A69C | ≤ 0.5
C11U C29U G50A C66A | ≤ 0.5
C11U C31G A37U G51C G58A | ≤ 0.5
C11U C29A U54A A70C | ≤ 0.5
C11U U19G G51C C66A | 0.578
C11U C33G C61U | ≤ 0.5
C11U G25A U59G | 0.538
C11U U16A C60G C62G | ≤ 0.5
C11U U19A U64C | 0.664
C11U U13C A69C | 0.737
C11U C55G A69C | 0.509
C11U G44C C62A | ≤ 0.5
C11U C55G C66U | ≤ 0.5
C11U C46U G67C | 0.608
C11U C60A | 0.631

Variant | yeast fitness
C11U C31G C46G | 0.673
C11U C31G C46A | 0.629
C11U C31U U59A | ≤ 0.5
C11U G25A A70C | 0.892
C11U G17A C49U | 0.596
C11U C29G A37C A42U A57G C61U G67A | ≤ 0.5
C11U U47C G67A | 0.783
C11U G18A C31U A40U U47G | ≤ 0.5
C11U U13C C29U A37C G39A C46A | ≤ 0.5
C11U C30A U47A C62A | 0.591
C11U G44A C55G | 0.572
C11U C34G G38C C61U | ≤ 0.5
C11U U26C U47A U64A | ≤ 0.5
C11U C33U G68C | 0.527
C11U U35A G38A G52A G56C | ≤ 0.5
C11U U26A A43U C60A A65G | 0.531
C11U G23A C60G C62A | ≤ 0.5
C11U G12C C46A | ≤ 0.5
C11U U13A C62U | 0.721
C11U G12C A21U U32A | 0.694
C11U U28C C29G G39C | ≤ 0.5
C11U U35A G48C C61U | ≤ 0.5
C11U U59A C66G | ≤ 0.5

Source: the RNAGym collection of RNA variant scans (doi:10.1126/science.aae0568)
